From ChEMBL document CHEMBL2203056, “Antimutagenic thio compounds from Sisymbrium officinale” (J Nat Prod, 2012)

What was measured:
[1] = Cytotoxicity against Escherichia coli WP2 (trpE65 deltauvrApKM101) assessed as cell viability up to 10 to 300 ug/mL after 72 hrs in presence of 25 ug/plate 2-aminofluorene and metabolic activation system S9; assay type: ADME, organism-based; details: read-out: Activity
[2] = Cytotoxicity against Escherichia coli WP2 (trpE65 deltauvrA) assessed as cell viability up to 10 to 300 ug/mL after 72 hrs in presence of 25 ug/plate 2-aminofluorene and metabolic activation system S9; assay type: ADME, organism-based; details: read-out: Activity
[3] = Cytotoxicity against Escherichia coli WP2 (trpE65) assessed as cell viability up to 10 to 300 ug/mL after 72 hrs in presence of 25 ug/plate 2-aminofluorene and metabolic activation system S9; assay type: ADME, organism-based; details: read-out: Activity
Summary of the method: (§1)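 Viability check on the antimutagenicity mixtures. Culture, mutagen (MMS 1700 μg/plate; 2AA or 2AF 25 μg/plate with S9 mix), test substance and S9 mix or 0.1 M phosphate buffer were shaken 30 min at 37 °C. Mixtures were diluted to 2 × 10^3 cells/mL, plated in top agar on nutrient agar and incubated 72 h at 37 °C. Colonies counted and compared with the solvent-only negative control.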

[4] = Cytotoxicity against Escherichia coli WP2 (trpE65 deltauvrApKM101) assessed as cell viability up to 10 to 300 ug/mL after 72 hrs in presence of 25 ug/plate 2-aminoanthracene and metabolic activation system S9; assay type: ADME, organism-based; details: read-out: Activity; summary of the method: as §1
[5] = Cytotoxicity against Escherichia coli WP2 (trpE65 deltauvrA) assessed as cell viability up to 10 to 300 ug/mL after 72 hrs in presence of 25 ug/plate 2-aminoanthracene and metabolic activation system S9; assay type: ADME, organism-based; details: read-out: Activity; summary of the method: as §1
[6] = Cytotoxicity against Escherichia coli WP2 (trpE65) assessed as cell viability up to 10 to 300 ug/mL after 72 hrs in presence of 25 ug/plate 2-aminoanthracene and metabolic activation system S9; assay type: ADME, organism-based; details: read-out: Activity
Escherichia coli [7] = experiment: Antimutagenic activity in Escherichia coli WP2 (trpE65) assessed as maximal inhibition of 2-aminofluorene-induced mutagenic effect at 10 to 300 ug/plate after 72 hrs in presence of metabolic activation system S9 by Ames test; assay type: functional
Summary of the method: (§2)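 Preincubation Ames test with E. coli WP2 strains, from 16 h overnight cultures at 37 °C (about 2 × 10^9 bacteria/mL). Culture, mutagen, test substance (DMSO, 2% v/v vehicle) and either S9 mix (phenobarbital/β-naphthoflavone-induced rat liver) or 0.1 M phosphate buffer were shaken 30 min at 37 °C. Mutagens were MMS 1700 μg/plate without S9, and 2AA or 2AF 25 μg/plate with S9. Then top agar with 0.5 mM tryptophan on minimal agar, 72 h at 37 °C; tryptophan-independent revertants scored. Inhibition = 100 − (T/M × 100). Triplicates, at least two experiments.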

Escherichia coli [8] = experiment: Antimutagenic activity in Escherichia coli WP2 (trpE65 deltauvrApKM101) assessed as maximal inhibition of 2-aminoanthracene-induced mutagenic effect at 10 to 300 ug/plate after 72 hrs in presence of metabolic activation system S9 by Ames test; assay type: functional; summary of the method: as §2
Escherichia coli [9] = experiment: Antimutagenic activity in Escherichia coli WP2 (trpE65 deltauvrA) assessed as maximal inhibition of 2-aminoanthracene-induced mutagenic effect at 10 to 300 ug/plate after 72 hrs in presence of metabolic activation system S9 by Ames test; assay type: functional; summary of the method: as §2
[10] = Cytotoxicity against Escherichia coli WP2 (trpE65 deltauvrApKM101) assessed as cell viability up to 10 to 300 ug/mL after 72 hrs in presence of 1700 ug/plate methyl methane sulfonate; assay type: organism-based; details: Escherichia coli WP2 (trpE65 deltauvrApKM101) cells, read-out: Activity; summary of the method: as §1
[11] = Cytotoxicity against Escherichia coli WP2 (trpE65 deltauvrA) assessed as cell viability up to 10 to 300 ug/mL after 72 hrs in presence of 1700 ug/plate methyl methane sulfonate; assay type: organism-based; details: Escherichia coli WP2 (trpE65 deltauvrA) cells, read-out: Activity; summary of the method: as §1
[12] = Cytotoxicity against Escherichia coli WP2 (trpE65) assessed as cell viability up to 10 to 300 ug/mL after 72 hrs in presence of 1700 ug/plate methyl methane sulfonate; assay type: organism-based; details: Escherichia coli WP2 (trpE65) cells, read-out: Activity; summary of the method: as §1
Escherichia coli [13] = experiment: Antimutagenic activity in Escherichia coli WP2 (trpE65 deltauvrApKM101) assessed as maximal inhibition of methyl methane sulfonate-induced mutagenic effect at 10 to 300 ug/plate after 72 hrs in absence of metabolic activation system S9 by Ames test; assay type: functional; summary of the method: as §2
Escherichia coli [14] = experiment: Antimutagenic activity in Escherichia coli WP2 (trpE65 deltauvrA) assessed as maximal inhibition of methyl methane sulfonate-induced mutagenic effect at 10 to 300 ug/plate after 72 hrs in absence of metabolic activation system S9 by Ames test; assay type: functional; summary of the method: as §2
Escherichia coli [15] = experiment: Antimutagenic activity in Escherichia coli WP2 (trpE65) assessed as maximal inhibition of methyl methane sulfonate-induced mutagenic effect at 10 to 300 ug/plate after 72 hrs in absence of metabolic activation system S9 by Ames test; assay type: functional; summary of the method: as §2
[16] = Solubility of the compound up to 110 ug/mL; assay type: physicochemical
Summary of the method: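 Compounds dissolved in DMSO by sonication, stock up to 12 mg/mL. Insolubility in the final assay mixture judged as a precipitate visible to the unaided eye.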

SMILES | viability at 72 h [1] [%] | viability at 72 h [2] [%] | viability at 72 h [3] [%] | viability at 72 h [4] [%] | viability at 72 h [5] [%] | viability at 72 h [6] [%] | inhibition (INH) (Escherichia coli [7]) [%] | inhibition (INH) (Escherichia coli [8]) [%] | inhibition (INH) (Escherichia coli [9]) [%] | viability at 72 h [10] [%] | viability at 72 h [11] [%] | viability at 72 h [12] [%] | inhibition (INH) (Escherichia coli [13]) [%] | inhibition (INH) (Escherichia coli [14]) [%] | inhibition (INH) (Escherichia coli [15]) [%] | solubility [16]
CC(C)N=C=S [ISOPROPYL ISOTHIOCYANATE] | 93 | 77 | 77 | 93 | 77 | 77 | 57.9 | 18.6 | 81.9 | 80 | 82 | 80 | 32.9 | 45.7 | 9.7 | soluble
CC(C)/C(=N/OS(=O)(=O)O)S[C@@H]1O[C@H](CO)[C@@H](O)[C@H](O)[C@H]1O [GLUCOPUTRANJIVIN] | 93 | 77 | 77 | 93 | 77 | 77 | 61.6 | 21.5 | 80.1 | 80 | 82 | 80 | 38.5 | 44.6 | 32.8 | soluble
